ChEMBL document CHEMBL1126178, “Structure-activity study of hCGRP8-37, a calcitonin gene-related peptide receptor antagonist” (J Med Chem, 1992)
pEC50, pIC50: −log10 of the molar value.

Legend:
Cavia porcellus [1] = species: Cavia porcellus; assay: Dose inhibiting the ionotropic response induced by hCGRP-alpha in guinea pig left atrium.; assay type: functional; details: Cardiac atrium
Outline: (§1)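 Atria were taken from male Hartley guinea pigs (350-400 g) and the prostatic vas deferens from male Sprague-Dawley rats (200-250 g). Tissues were mounted on platinum electrodes in oxygenated Krebs-Ringer at 37 °C and equilibrated 1 h at 0.5-1 g tension. Force-transducer responses were recorded to cumulative hCGRPα concentrations, with test peptide (1 µM) added 10 min before. Values are mean ± SE.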

Cavia porcellus [2] = species: Cavia porcellus; assay: Dose inhibiting the chronotropic response induced by hCGRP-alpha in guinea pig right atrium.; assay type: functional; details: Cardiac atrium; outline: as §1
Cavia porcellus [3] = species: Cavia porcellus; assay: Dose inhibiting the ionotropic response induced by hCGRP-alpha in guinea pig right atrium.; assay type: functional; details: Cardiac atrium; outline: as §1
Rattus norvegicus [4] = species: Rattus norvegicus; assay: Dose inhibiting the twitch response induced by hCGRP-alpha in rat vas deferens.; assay type: functional; outline: as §1
[5] = biological target: Calcitonin gene-related peptide type 1 receptor (Rattus norvegicus, UniProt Q63118); assay: Binding affinity against [125I]-hCalcitonin gene-related peptide type alpha receptor binding sites in rat brain membrane; assay type: cell membranes
Cavia porcellus [6] = species: Cavia porcellus; assay: Dose inhibiting the ionotropic response induced by hCGRP-alpha in guinea pig left atrium relative to hCGRP(8-37).; assay type: functional, Cardiac atrium; set-up: unit not given here
Cavia porcellus [7] = species: Cavia porcellus; assay: Dose inhibiting the chronotropic response induced by hCGRP-alpha in guinea pig right atrium relative to hCGRP(8-37).; assay type: functional, Cardiac atrium; set-up: unit not given here
Cavia porcellus [8] = species: Cavia porcellus; assay: Dose inhibiting the ionotropic response induced by hCGRP-alpha in guinea pig right atrium relative to hCGRP(8-37).; assay type: functional, Cardiac atrium; set-up: unit not given here
Rattus norvegicus [9] = species: Rattus norvegicus; assay: Dose inhibiting the twitch response induced by hCGRP-alpha in rat vas deferens relative to hCGRP(8-37).; assay type: functional; set-up: unit not given here

Chain of Calcitonin gene-related peptide type 1 receptor (Q63118 whole entry): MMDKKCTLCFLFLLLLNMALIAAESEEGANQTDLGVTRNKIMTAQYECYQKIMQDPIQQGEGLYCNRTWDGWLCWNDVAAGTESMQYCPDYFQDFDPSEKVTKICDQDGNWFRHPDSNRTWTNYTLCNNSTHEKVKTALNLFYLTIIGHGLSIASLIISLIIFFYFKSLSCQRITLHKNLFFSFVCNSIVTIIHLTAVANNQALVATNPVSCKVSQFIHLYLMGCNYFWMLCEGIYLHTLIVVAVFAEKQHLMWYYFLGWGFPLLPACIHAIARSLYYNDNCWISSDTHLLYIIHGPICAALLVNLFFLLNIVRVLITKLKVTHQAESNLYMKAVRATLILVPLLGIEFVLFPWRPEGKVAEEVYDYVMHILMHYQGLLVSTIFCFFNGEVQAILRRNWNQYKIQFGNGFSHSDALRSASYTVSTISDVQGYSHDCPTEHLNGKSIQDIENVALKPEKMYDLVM

Compound	pEC50 (Cavia porcellus [1])	pEC50 (Cavia porcellus [2])	pEC50 (Cavia porcellus [3])	pEC50 (Rattus norvegicus [4])	pIC50 [5]	Relative potency (Cavia porcellus [6])	Relative potency (Cavia porcellus [7])	Relative potency (Cavia porcellus [8])	Relative potency (Rattus norvegicus [9])
CC(C)C[C@H](NC(=O)CNC(=O)[C@H](C)NC(=O)[C@H](CC(C)C)NC(=O)[C@@H](N)CCCN=C(N)N)C(=O)N[C@@H](CC(C)C)C(=O)N[C@@H](CO)C(=O)N[C@@H](CCCN=C(N)N)C(=O)N[C@@H](CO)C(=O)NCC(=O)NCC(=O)N[C@H](C(=O)N[C@H](C(=O)N[C@@H](CCCCN)C(=O)N[C@@H](CC(N)=O)C(=O)N[C@@H](CC(N)=O)C(=O)N[C@@H](Cc1ccccc1)C(=O)N[C@H](C(=O)N1CCC[C@H]1C(=O)N[C@H](C(=O)N[C@@H](CC(N)=O)C(=O)N[C@H](C(=O)NCC(=O)N[C@@H](CO)C(=O)N[C@@H](CCCCN)C(=O)N[C@@H](C)C(=O)N[C@@H](Cc1ccccc1)C(N)=O)C(C)C)[C@@H](C)O)C(C)C)C(C)C)C(C)C	7.52	7.19	7.05	8.85					
CC(C)C[C@H](NC(=O)CNC(=O)[C@H](C)NC(=O)[C@H](CC(C)C)NC(=O)[C@H](CCCNC(=N)N)NC(=O)[C@H](Cc1cnc[nH]1)NC(=O)[C@@H](NC(=O)[C@@H](N)C(C)C)[C@@H](C)O)C(=O)N[C@@H](CC(C)C)C(=O)N[C@@H](CO)C(=O)N[C@@H](CCCNC(=N)N)C(=O)N[C@@H](CO)C(=O)NCC(=O)NCC(=O)N[C@H](C(=O)N[C@H](C(=O)N[C@@H](CCCCN)C(=O)N[C@@H](CC(N)=O)C(=O)N[C@@H](CC(N)=O)C(=O)N[C@@H](Cc1ccccc1)C(=O)N[C@H](C(=O)N1CCC[C@H]1C(=O)N[C@H](C(=O)N[C@@H](CC(N)=O)C(=O)N[C@H](C(=O)NCC(=O)N[C@@H](CO)C(=O)N[C@@H](CCCCN)C(=O)N[C@@H](C)C(=O)N[C@@H](Cc1ccccc1)C(N)=O)C(C)C)[C@@H](C)O)C(C)C)C(C)C)C(C)C	6.71	6.54	6.57	8.17					
CC(C)C[C@H](NC(=O)CNC(=O)[C@H](C)NC(=O)[C@H](CC(C)C)NC(=O)[C@H](CCCN=C(N)N)NC(=O)[C@H](Cc1c[nH]cn1)NC(=O)[C@@H](NC(=O)[C@@H](NC(=O)[C@@H]1CSSC[C@H](NC(=O)[C@H](C)N)C(=O)N[C@@H](CC(=O)O)C(=O)N[C@@H]([C@@H](C)O)C(=O)N[C@@H](C)C(=O)N[C@@H]([C@@H](C)O)C(=O)N1)C(C)C)[C@@H](C)O)C(=O)N[C@@H](CC(C)C)C(=O)N[C@@H](CO)C(=O)N[C@@H](CCCN=C(N)N)C(=O)N[C@@H](CO)C(=O)NCC(=O)NCC(=O)N[C@H](C(=O)N[C@H](C(=O)N[C@@H](CCCCN)C(=O)N[C@@H](CC(N)=O)C(=O)N[C@@H](CC(N)=O)C(=O)N[C@@H](Cc1ccccc1)C(=O)N[C@H](C(=O)N1CCC[C@H]1C(=O)N[C@H](C(=O)N[C@@H](CC(N)=O)C(=O)N[C@H](C(=O)NCC(=O)N[C@@H](CO)C(=O)N[C@@H](CCCCN)C(=O)N[C@@H](C)C(=O)N[C@@H](Cc1ccccc1)C(N)=O)C(C)C)[C@@H](C)O)C(C)C)C(C)C)C(C)C	8.06	7.72	8.10	8.85					
H-VTHALAGLLSRSGGVVKNNFVPTNVGSKAF-NH2	7.24	7.08	6.97	8.51	7.48	30	29	40	46
H-VTHRAAGLLSRSGGVVKNNFVPTNVGSKAF-NH2	7.05	6.94	6.94	8.66	7.66	46	40	43	33
CC(C)C[C@H](NC(=O)CNC(=O)[C@H](C)NC(=O)[C@H](CC(C)C)NC(=O)[C@H](CCCN=C(N)N)NC(=O)[C@H](Cc1c[nH]cn1)NC(=O)[C@H](C)NC(=O)[C@@H](N)C(C)C)C(=O)N[C@@H](CC(C)C)C(=O)N[C@@H](CO)C(=O)N[C@@H](CCCN=C(N)N)C(=O)N[C@@H](CO)C(=O)NCC(=O)NCC(=O)N[C@H](C(=O)N[C@H](C(=O)N[C@@H](CCCCN)C(=O)N[C@@H](CC(N)=O)C(=O)N[C@@H](CC(N)=O)C(=O)N[C@@H](Cc1ccccc1)C(=O)N[C@H](C(=O)N1CCC[C@H]1C(=O)N[C@H](C(=O)N[C@@H](CC(N)=O)C(=O)N[C@H](C(=O)NCC(=O)N[C@@H](CO)C(=O)N[C@@H](CCCCN)C(=O)N[C@@H](C)C(=O)N[C@@H](Cc1ccccc1)C(N)=O)C(C)C)[C@@H](C)O)C(C)C)C(C)C)C(C)C	6.93	6.62	6.71	8.62	8.17	60	82	72	36
CC(C)C[C@H](NC(=O)CNC(=O)[C@H](C)NC(=O)[C@H](CC(C)C)NC(=O)[C@H](CCCN=C(N)N)NC(=O)[C@H](C)NC(=O)[C@@H](NC(=O)[C@@H](N)C(C)C)[C@@H](C)O)C(=O)N[C@@H](CC(C)C)C(=O)N[C@@H](CO)C(=O)N[C@@H](CCCN=C(N)N)C(=O)N[C@@H](CO)C(=O)NCC(=O)NCC(=O)N[C@H](C(=O)N[C@H](C(=O)N[C@@H](CCCCN)C(=O)N[C@@H](CC(N)=O)C(=O)N[C@@H](CC(N)=O)C(=O)N[C@@H](Cc1ccccc1)C(=O)N[C@H](C(=O)N1CCC[C@H]1C(=O)N[C@H](C(=O)N[C@@H](CC(N)=O)C(=O)N[C@H](C(=O)NCC(=O)N[C@@H](CO)C(=O)N[C@@H](CCCCN)C(=O)N[C@@H](C)C(=O)N[C@@H](Cc1ccccc1)C(N)=O)C(C)C)[C@@H](C)O)C(C)C)C(C)C)C(C)C	7.02	6.89	6.75	8.49					
CC(C)C[C@H](NC(=O)CNC(=O)[C@H](C)NC(=O)[C@H](CC(C)C)NC(=O)[C@H](CCCN=C(N)N)NC(=O)[C@@H](N)Cc1c[nH]cn1)C(=O)N[C@@H](CC(C)C)C(=O)N[C@@H](CO)C(=O)N[C@@H](CCCN=C(N)N)C(=O)N[C@@H](CO)C(=O)NCC(=O)NCC(=O)N[C@H](C(=O)N[C@H](C(=O)N[C@@H](CCCCN)C(=O)N[C@@H](CC(N)=O)C(=O)N[C@@H](CC(N)=O)C(=O)N[C@@H](Cc1ccccc1)C(=O)N[C@H](C(=O)N1CCC[C@H]1C(=O)N[C@H](C(=O)N[C@@H](CC(N)=O)C(=O)N[C@H](C(=O)NCC(=O)N[C@@H](CO)C(=O)N[C@@H](CCCCN)C(=O)N[C@@H](C)C(=O)N[C@@H](Cc1ccccc1)C(N)=O)C(C)C)[C@@H](C)O)C(C)C)C(C)C)C(C)C	7.19	7.11	6.94	8.49	8.00	34	27	43	48
CC(C)C[C@H](NC(=O)CNC(=O)[C@H](C)NC(=O)[C@H](CC(C)C)NC(=O)[C@H](CCCN=C(N)N)NC(=O)[C@H](Cc1c[nH]cn1)NC(=O)[C@@H](N)[C@@H](C)O)C(=O)N[C@@H](CC(C)C)C(=O)N[C@@H](CO)C(=O)N[C@@H](CCCN=C(N)N)C(=O)N[C@@H](CO)C(=O)NCC(=O)NCC(=O)N[C@H](C(=O)N[C@H](C(=O)N[C@@H](CCCCN)C(=O)N[C@@H](CC(N)=O)C(=O)N[C@@H](CC(N)=O)C(=O)N[C@@H](Cc1ccccc1)C(=O)N[C@H](C(=O)N1CCC[C@H]1C(=O)N[C@H](C(=O)N[C@@H](CC(N)=O)C(=O)N[C@H](C(=O)NCC(=O)N[C@@H](CO)C(=O)N[C@@H](CCCCN)C(=O)N[C@@H](C)C(=O)N[C@@H](Cc1ccccc1)C(N)=O)C(C)C)[C@@H](C)O)C(C)C)C(C)C)C(C)C	6.67	6.74	6.65	8.12					
